A selection: hits, their analogues and other compounds. The true share with any hit is near 1.9%.
M4 ag: CHRM4 agonism in calcium assay; P08173; CHO-K1 hM4/Gqi5, Fluo-8 calcium fluorescence; vehicle 0%, full acetylcholine response 100%; activation, % at 3 µM; 0.14% of 360,000 active; AID 624127;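 active = activation above the run mean over all test wells plus 3 SD, cut at about 32% in these data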;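 note: peak over basal fluorescence ratio per well then scaled between controls; 0% = DMSO wells and 100% = acetylcholine at EC100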
CHRM5 PAM: potentiates acetylcholine response at human M5 receptor; P08912; CHO-K1 hM5, Fluo-8 calcium, ACh EC20 PAM; 0% = ACh EC20, 100% = ACh EC100; activation, % at 3 µM; 0.3% of 360,000 active; AID 624038;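 active = activation above the run cutoff, the mean activation of all test compounds plus 3 SD, cut at about 18% in these data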
Target sequence (P08912 whole entry, looked up): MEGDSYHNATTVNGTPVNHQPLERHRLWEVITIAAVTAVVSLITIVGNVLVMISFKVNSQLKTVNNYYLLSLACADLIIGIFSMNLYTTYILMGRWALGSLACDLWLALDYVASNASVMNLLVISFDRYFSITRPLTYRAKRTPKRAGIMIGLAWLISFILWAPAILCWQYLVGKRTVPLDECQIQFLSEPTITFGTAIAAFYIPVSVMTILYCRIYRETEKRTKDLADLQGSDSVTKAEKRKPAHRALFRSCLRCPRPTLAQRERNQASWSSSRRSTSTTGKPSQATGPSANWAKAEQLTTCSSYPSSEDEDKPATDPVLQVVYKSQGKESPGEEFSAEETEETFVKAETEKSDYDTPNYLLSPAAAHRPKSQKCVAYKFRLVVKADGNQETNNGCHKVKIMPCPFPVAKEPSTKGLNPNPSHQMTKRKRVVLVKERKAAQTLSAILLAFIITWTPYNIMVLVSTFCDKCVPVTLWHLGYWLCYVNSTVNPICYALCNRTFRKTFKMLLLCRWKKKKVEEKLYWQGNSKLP
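system = human M5 receptor in CHO-K1 cells | reagent = EC20 acetylcholine as agonist stimulus | compound dosing = single-point, 3 µM nominal | incubation = Fluo-8 loading 80 min at 37 °C plus 30 min room temperature | detection = Fluo-8 calcium dye fluorescence, kinetic read | benchmarks = low control EC20 acetylcholine (0%), high control EC100 acetylcholine (100%)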
M4 PAM: CHRM4 positive allosteric modulation. CHO-K1 hM4/Gqi5, Fluo-8 calcium fluorescence, ACh EC20; 0% = ACh EC20, 100% = maximal ACh. activation, % at 3 µM. 0.4% of 360,000 active;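 active = activation above its plate's cutoff, the mean activation of sample wells plus 3 SD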
M5 antag: antagonists of human muscarinic M5 receptor (CHRM5); inhibition, % at 3 µM; CHO-hM5 cells, Fluo-8 calcium fluorescence, ACh EC80; P08912; 0.59% of 360,000 active;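 active = inhibition above a per-plate cutoff, the mean of that plate's test compounds plus 3 SD, cut at about 27% in these data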;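 note: 0% = acetylcholine EC80 with DMSO and 100% = DMSO without agonist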
CHRM5 agonist: agonists of human muscarinic M5 receptor (CHRM5); CHO-K1 hM5 cells, Fluo-8 calcium fluorescence; 0% DMSO wells, 100% maximal acetylcholine response; AID 624037; 0.19% of 360,000 active; P08912; activation, % at 3 µM;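 active = activation above the run's mean over test compounds plus 3 SD, cut at about 23% in these data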;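 note: signal is peak over basal fluorescence ratio across the kinetic read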
CHRM4 antagonist: blocks acetylcholine activation of human M4 receptor. P08173. CHO-hM4 cells, ACh EC80, Fluo-8 calcium fluorescence. inhibition, % at 3 µM. 0.73% of 360,000 active;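 active = inhibition above its plate's cutoff, the mean inhibition of sample wells plus 3 SD, cut at about 27% in these data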;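 note: 0% = acetylcholine EC80 with DMSO and 100% = DMSO without agonist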
The depositor's hits bear a star.

SMILES	M4 ag	CHRM5 PAM	M4 PAM	M5 antag	CHRM5 agonist	CHRM4 antagonist
COc1cccc(C(C(=O)NCc2ccco2)N(Cc2ccco2)C(=O)Cn2nnc3ccccc32)c1 (stereo not drawn)	9.2	-19.4	-6.6	12.5	-1.2	29.7*
Cc1ccc(-n2nc(C)cc2NC(=O)c2ccc(C)s2)cc1	-0.2	-13.8	-34.0	20.1	-11.7	46.3*
O=C(COc1ccccc1[N+](=O)[O-])N1CCN(C(=O)c2ccco2)CC1	0.6	-3.9	-1.5	3.7	-2.0	-1.5
O=C(CN1CCc2ccccc2C1)Nc1ccc(OC(F)(F)F)cc1	-0.6	-20.0	-16.0	18.5	-7.1	82.0*
COC(=O)c1ccc(C(=O)OC)c(NC(=O)C(C)(C)C)c1	-1.2	0.7	-6.5	16.5	-4.8	1.8
COC(=O)C1=C(C)NC(C)=C(C(=O)OC)C1c1ccc(NC(C)=O)cc1	1.7	-15.6	10.3	14.4	43.9*	2.3
CCN(CC)CC#CC(OC)(c1ccccc1)c1ccccc1	-1.6	-15.6	-27.2	95.5*	-11.8	57.0*
CCC(C)(C)n1nnnc1C(c1ccc(F)cc1)N1CCC(C(N)=O)CC1 (stereo not drawn)	-0.1	4.3	-6.9	-5.0	-2.4	-11.7
O=C(Cc1ccc(Cl)cc1)Nc1ccc(Cl)cn1	-1.0	20.7*	-2.1	-8.0	0.4	-3.4
Cc1cc(C)n2nc(SCC(=O)N3CCC(C)CC3)nc2n1	1.0	3.1	0.6	19.4	-1.4	-0.5
CCCCCCCCCCCCCCCC[n+]1ccccc1	0.0	-18.8	-16.0	86.5*	-2.1	44.6*
CC(C)(C)c1ccccc1OCCN1CCCC1	0.8	-13.4	-32.1	11.4	-6.4	31.8*
CC(=NNc1nc2ccccc2o1)c1cc2ccccc2cn1	10.6	-15.9	-0.3	27.8*	8.3	33.4*
CC(C)n1cnc2c(N(C)c3ccccc3)nc(N(CCN(C)C)Cc3ccccc3)nc21	6.4	-10.5	-4.1	34.2*	-9.1	5.1
CC(C)c1ccc2c(c1)CCC1C(C)(CN)CCCC21C (stereo not drawn)	15.4	5.7	0.4	7.4	3.5	9.8
COCCNC(=O)C1CCCN(C(=O)c2ccc(SC(F)(F)F)cc2)CC1 (stereo not drawn)	0.2	1.5	-4.6	-1.6	0.6	2.5
O=C(Nc1ccc(N2CCOCC2)cc1Cl)C1CCN(C(=O)OCc2ccccc2)CC1	9.9	-5.1	-16.4	5.3	0.2	-15.8
COc1ccc(N2CCN(C(=O)C(=O)c3cc(OC)c(OC)c(OC)c3)CC2)cc1	4.5	-7.2	0.7	12.9	0.9	-14.0
O=c1[nH]c(-c2ccccc2)nc(CN2CCCCC2)c1O	0.6	-0.1	20.9*	-2.3	-0.1	-15.0
O=C(NC(=S)NNC(=O)c1cccs1)c1ccco1	0.5	-3.5	-6.2	3.7	-1.5	7.8
COc1ccc(-c2nnn(Cc3nn[nH]n3)n2)cc1OC	1.1	-0.7	-2.8	1.2	-0.6	1.9
N#Cc1ccc(OCC(=O)N/N=C2\CCc3ccccc32)cc1	0.7	18.4*	-4.2	-5.3	-2.6	2.9
Cc1cccc(C)c1NC(=O)COC(=O)c1cccc2c1C(=O)c1ccccc1C2=O	3.2	-8.7	-6.2	0.8	0.9	4.7
CN(C)CC(=O)N1c2ccccc2Sc2ccc(Cl)cc21	1.1	-19.1	-19.5	94.6*	-10.4	67.6*
COc1cc2cc(C(=O)NCCc3c[nH]c4ccccc34)c(N)nc2cc1OC	32.8*	-22.0	-2.7	25.1	24.0*	6.8
SMILES	M4 ag	CHRM5 PAM	M4 PAM	M5 antag	CHRM5 agonist	CHRM4 antagonist
CCOC(=O)c1c(C)[nH]c(C)c1C(=O)CSc1nc2ccccc2[nH]1	8.6	-6.2	-14.4	2.4	1.6	9.5
CC(C)OC(=O)Nc1ccc2c(c1)N(C(=O)N1CCN(C)CC1)c1ccccc1CC2	1.1	-29.3	-13.6	45.5*	-17.9	27.7*
COC(=O)c1c(NC(C)=O)sc(C)c1C	0.1	8.8	-2.3	-5.2	-5.8	0.8
COc1ccc(-c2cc(C(=O)N3CCN(c4ccccn4)CC3)c3ccccc3n2)cc1	15.9	-16.7	-26.0	24.6	2.2	27.0*
C=CCn1c2ccccc2c2nnc(SCC(N)=O)nc21	1.5	-1.1	2.4	4.6	-1.5	2.1
CC(C)(C)OC(=O)NCCCCCc1nnc(SCc2cccc(F)c2)o1	8.8	2.2	-8.3	5.0	0.1	-6.8
CCOC(=O)COc1ccc(S(=O)(=O)N2CCN(c3ccc(F)cc3)CC2)cc1	2.3	-7.9	-8.1	6.5	-2.4	8.9
C=CCNC(=O)Nc1ccc2nc(C)sc2c1	2.9	7.5	11.4	-7.8	1.0	1.1
NC(=S)Nn1c(-c2ccccc2)nc2ccccc2c1=O	2.2	22.1*	17.5	-4.0	1.9	-1.7
CC(C)CCOc1cccc(OCC(=O)Nc2ccncc2)c1	20.5	-14.2	-12.0	32.7*	9.3	20.5
OC(C#CCN1CCCC1)(c1ccccc1)c1cccnc1 (stereo not drawn)	-0.1	-31.2	-17.0	75.6*	-21.7	86.0*
CC(C)COc1ccc(-c2nnc(-c3ccncc3)o2)cc1	1.7	0.8	16.8	4.5	1.1	6.4
COCCNc1nc(NCc2ccccc2)nc2ccsc12	142.4*	-22.3	-14.9	96.9*	82.1*	99.7*
N#Cc1ccsc1NC(=O)c1cccc(-n2cnnn2)c1	6.0	0.5	-7.5	5.5	1.8	-1.0
CC(C)C12CN3CC(C(C)C)(CN(C1)C3c1ccccc1)C2O (stereo not drawn)	1.2	-2.4	32.4*	1.5	5.9	-0.2
COc1ccc(C(=O)c2ccc(Br)cc2)cc1	-0.6	-0.3	5.9	-7.0	-0.8	-6.3
O=C1CCCN1CCCNc1nc(NCc2ccccc2)nc2ccsc12	144.6*	-21.9	-14.9	90.3*	84.9*	95.8*
CC(=O)C1C(c2cccc(F)c2)NC(=O)NC1(O)C(F)(F)F (stereo not drawn)	1.7	-4.9	-1.4	7.6	-0.7	1.5
COc1cccc(NC(=O)c2nc(S(C)(=O)=O)ncc2Cl)c1	-1.2	-2.9	-3.2	18.2	-1.7	36.0*
